Tests used:
[1] = Single ascending dose; assay type: in vivo, human; settings: human, plasma, oral
Outline: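 Healthy participants, double-blind cross-over between 2 cohorts of 9, randomized 6:3 drug:placebo each period. Single oral doses of 10–800 mg right after a moderate-fat breakfast (600 calories, 30% fat). Plasma sampled to 360 h (protocol first set 96 h); LLOQ 10 ng/mL. Non-compartmental analysis; dose proportionality by power model.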

[2] = system: healthy participants; test: Safety and tolerability, multiple ascending dose; assay type: in vivo, human; settings: for Abdominal pain, n occurrences (% of cohort) / All-cause AEs Grade 2, n occurrences (% of cohort) / All-cause AEs Grade 3/4, n occurrences (% of cohort) / All-cause AEs, n occurrences (% of cohort) / Constipation, n occurrences (% of cohort) / Diarrhea, n occurrences (% of cohort) / Drug-related AEs Grade 2, n occurrences (% of cohort) / Drug-related AEs Grade 3/4, n occurrences (% of cohort) / Drug-related AEs, n occurrences (% of cohort) / Headache, n occurrences (% of cohort) / MDSD, n occurrences (% of cohort): N=7
Outline: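 AEs in healthy participants given oral test compound or placebo, recorded with grade and relation to treatment. Laboratory analyses, clinical parameters and suicidality were also monitored. Observation ran 360 h after dosing. Summaries were descriptive, with no formal statistics; parts 1–2 blinded and placebo-controlled, part 3 open-label.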

[3] = system: HIV-1; settings: cited from earlier work

C=C(C)[C@@H]1CC[C@]2(NCCN3CCS(=O)(=O)CC3)CC[C@]3(C)[C@H](CC[C@@H]4[C@@]5(C)CC=C(C6=CC[C@@](COc7ncccc7C#N)(C(=O)O)CC6)C(C)(C)[C@@H]5CC[C@]43C)[C@@H]12 [GSK'937]
Cmax ([1]; 30 mg): 127 ng/mL | half-life ([1]; 30 mg, t 1/2 GM (%CVb), SAD 30 mg): 75.9 h | Tmax ([1]; 30 mg, t max, h median (range), SAD 30 mg): 8 h | Cmax ([1]; 80 mg): 310 ng/mL | half-life ([1]; 80 mg, t 1/2 GM (%CVb), SAD 80 mg): 79.1 h | Tmax ([1]; 80 mg, t max, h median (range), SAD 80 mg): 7.98 h | Cmax ([1]; 160 mg): 529 ng/mL | half-life ([1]; 160 mg, t 1/2 GM (%CVb), SAD 160 mg): 91.8 h | Tmax ([1]; 160 mg, t max, h median (range), SAD 160 mg): 7.95 h | Cmax ([1]; 320 mg): 1010 ng/mL | half-life ([1]; 320 mg, t 1/2 GM (%CVb), SAD 320 mg): 96.8 h | Tmax ([1]; 320 mg, t max, h median (range), SAD 320 mg): 6.99 h | Cmax ([1]; 640 mg): 1460 ng/mL | half-life ([1]; 640 mg, t 1/2 GM (%CVb), SAD 640 mg): 82.6 h | Tmax ([1]; 640 mg, t max, h median (range), SAD 640 mg): 7 h | Cmax ([1]; 800 mg): 2860 ng/mL | half-life ([1]; 800 mg, t 1/2 GM (%CVb), SAD 800 mg): 67.4 h | Tmax ([1]; 800 mg, t max, h median (range), SAD 800 mg): 18 h | Tmax ([1]; Median t max, all single doses except the 800-mg dose): 7 to 8 h | half-life ([1]; t 1/2, range across doses, part 1 single doses): 67 to 97 h | half-life ([1]; terminal phase half-life, all doses following single and repeat dosing): ~72 h | changes in laboratory analyses, clinical parameters, or suicidality ([2]; MAD): No significant changes | deaths or SAEs ([2]; MAD): no deaths or SAEs | Abdominal pain, n occurrences (% of cohort) ([2]; MAD 25 mg QD): 0 | All-cause AEs Grade 2, n occurrences (% of cohort) ([2]; MAD 25 mg QD): 0 | All-cause AEs Grade 3/4, n occurrences (% of cohort) ([2]; MAD 25 mg QD): 0 | All-cause AEs, n occurrences (% of cohort) ([2]; MAD 25 mg QD): 0 | Constipation, n occurrences (% of cohort) ([2]; MAD 25 mg QD): 0 | Diarrhea, n occurrences (% of cohort) ([2]; MAD 25 mg QD): 0 | Drug-related AEs Grade 2, n occurrences (% of cohort) ([2]; MAD 25 mg QD): 0 | Drug-related AEs Grade 3/4, n occurrences (% of cohort) ([2]; MAD 25 mg QD): 0 | Drug-related AEs, n occurrences (% of cohort) ([2]; MAD 25 mg QD): 0 | Headache, n occurrences (% of cohort) ([2]; MAD 25 mg QD): 0 | MDSD, n occurrences (% of cohort) ([2]; MAD 25 mg QD): 0 | Abdominal pain, n occurrences (% of cohort) ([2]; MAD 50 mg QD): 0 | All-cause AEs Grade 2, n occurrences (% of cohort) ([2]; MAD 50 mg QD): 1 (14) | All-cause AEs Grade 3/4, n occurrences (% of cohort) ([2]; MAD 50 mg QD): 0 | All-cause AEs, n occurrences (% of cohort) ([2]; MAD 50 mg QD): 3 (29) | Constipation, n occurrences (% of cohort) ([2]; MAD 50 mg QD): 0 | Diarrhea, n occurrences (% of cohort) ([2]; MAD 50 mg QD): 0 | Drug-related AEs Grade 2, n occurrences (% of cohort) ([2]; MAD 50 mg QD): 0 | Drug-related AEs Grade 3/4, n occurrences (% of cohort) ([2]; MAD 50 mg QD): 0 | Drug-related AEs, n occurrences (% of cohort) ([2]; MAD 50 mg QD): 0 | Headache, n occurrences (% of cohort) ([2]; MAD 50 mg QD): 1 (14) | MDSD, n occurrences (% of cohort) ([2]; MAD 50 mg QD): 1 (14) | Abdominal pain, n occurrences (% of cohort) ([2]; MAD 100 mg QD): 0 | All-cause AEs Grade 2, n occurrences (% of cohort) ([2]; MAD 100 mg QD): 0 | All-cause AEs Grade 3/4, n occurrences (% of cohort) ([2]; MAD 100 mg QD): 0 | All-cause AEs, n occurrences (% of cohort) ([2]; MAD 100 mg QD): 8 (71) | Constipation, n occurrences (% of cohort) ([2]; MAD 100 mg QD): 0 | Diarrhea, n occurrences (% of cohort) ([2]; MAD 100 mg QD): 0 | Drug-related AEs Grade 2, n occurrences (% of cohort) ([2]; MAD 100 mg QD): 0 | Drug-related AEs Grade 3/4, n occurrences (% of cohort) ([2]; MAD 100 mg QD): 0 | Drug-related AEs, n occurrences (% of cohort) ([2]; MAD 100 mg QD): 1 (14) | Headache, n occurrences (% of cohort) ([2]; MAD 100 mg QD): 0 | MDSD, n occurrences (% of cohort) ([2]; MAD 100 mg QD): 1 (14) | Abdominal pain, n occurrences (% of cohort) ([2]; MAD 500 mg QW): 1 (14) | All-cause AEs Grade 2, n occurrences (% of cohort) ([2]; MAD 500 mg QW): 0 | All-cause AEs Grade 3/4, n occurrences (% of cohort) ([2]; MAD 500 mg QW): 0 | All-cause AEs, n occurrences (% of cohort) ([2]; MAD 500 mg QW): 7 (57) | Constipation, n occurrences (% of cohort) ([2]; MAD 500 mg QW): 0 | Drug-related AEs Grade 2, n occurrences (% of cohort) ([2]; MAD 500 mg QW): 0 | Drug-related AEs Grade 3/4, n occurrences (% of cohort) ([2]; MAD 500 mg QW): 0 | Drug-related AEs, n occurrences (% of cohort) ([2]; MAD 500 mg QW): 3 (43) | Headache, n occurrences (% of cohort) ([2]; MAD 500 mg QW): 0 | MDSD, n occurrences (% of cohort) ([2]; MAD 500 mg QW): 1 (14) | potency in vitro [3]: low nanomolar

Source: PMC10238757 (Pharmacology Research & Perspectives, 2023)
